13 compounds from ChEMBL document CHEMBL1811864 (Bioorg Med Chem, 2011) can be followed below.

The subject of one data set is Pseudomonas aeruginosa. In words: Growth inhibition of Pseudomonas aeruginosa PAO1 MW1 (pUM15) at 10 uM after 4 to 16 hrs. It counts as organism-based. As to conditions: in vivo. The method, boiled down:
(§1)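 Bacterial growth was monitored over the reporter gene assay time course (4–16 h) with compounds at 10 µM.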

Data set [1] addresses T1, Transcriptional activator protein TraR (Agrobacterium tumefaciens) (UniProt P33905).
T1 sequence (whole entry): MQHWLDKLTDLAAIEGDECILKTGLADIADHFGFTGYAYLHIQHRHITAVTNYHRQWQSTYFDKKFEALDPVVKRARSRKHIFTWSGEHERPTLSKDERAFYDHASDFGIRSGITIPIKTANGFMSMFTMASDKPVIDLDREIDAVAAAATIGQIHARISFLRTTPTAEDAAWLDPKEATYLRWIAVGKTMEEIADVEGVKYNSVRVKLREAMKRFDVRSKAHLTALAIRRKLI
The data set can be described thus: Agonist activity at Agrobacterium tumefaciens WCF (pCF372) TraR at 10 uM after 8 hrs by beta-galactosidase reporter gene assay relative to […]. It counts as functional. A general note: A reporter such as luciferase makes a cellular process visible.

The target of data set [2] is T2, Transcriptional activator protein LasR (Pseudomonas aeruginosa (strain ATCC 15692 / PAO1 / 1C / PRS 101 / LMG12228)) (UniProt P25084).
T2 sequence (whole entry): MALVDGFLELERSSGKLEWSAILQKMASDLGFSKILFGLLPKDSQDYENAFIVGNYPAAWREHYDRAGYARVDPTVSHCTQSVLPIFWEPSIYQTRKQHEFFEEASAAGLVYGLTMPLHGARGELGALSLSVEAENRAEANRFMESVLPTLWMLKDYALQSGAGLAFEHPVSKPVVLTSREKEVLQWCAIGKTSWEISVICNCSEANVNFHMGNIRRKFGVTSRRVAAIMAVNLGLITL
In words: Agonist activity at Pseudomonas aeruginosa PAO1 MW1 (pUM15) LasR at 10 uM after 8 hrs by YFP fluorescence reporter gene assay relative to OdDHL.

The subject of a further data set is Aliivibrio fischeri. In words: Growth inhibition of Vibrio fischeri ESI 114 (delta-LuxI) at 10 uM after 4 to 16 hrs. It counts as organism-based. As to conditions: in vivo. The method in brief: as §1
Data set [3] has as its target T3, Transcriptional activator protein LuxR (Aliivibrio fischeri) (UniProt P12746).
T3 sequence (whole entry): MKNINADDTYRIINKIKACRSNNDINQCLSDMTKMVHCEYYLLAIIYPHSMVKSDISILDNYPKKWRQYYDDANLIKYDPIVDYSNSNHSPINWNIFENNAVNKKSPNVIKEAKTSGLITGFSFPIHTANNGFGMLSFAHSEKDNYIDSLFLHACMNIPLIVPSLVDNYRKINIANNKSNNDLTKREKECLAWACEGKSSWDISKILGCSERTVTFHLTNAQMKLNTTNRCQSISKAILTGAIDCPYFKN
The data set can be described thus: Antagonist activity at Vibrio fischeri ESI 114 (delta-LuxI) LuxR assessed as inhibition of […]-induced quorum sensing activation at 10 uM after 8 hrs by […] relative to untreated control. In kind it is functional.

Data set [4] addresses T3, Transcriptional activator protein LuxR (Aliivibrio fischeri). In words: Agonist activity at Vibrio fischeri ESI 114 (delta-LuxI) LuxR at 10 uM after 8 hrs by […] relative to […]. It counts as functional. The method in brief:
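V. fischeri ESI 114 lacking LuxI synthase but keeping its native lux operon; LuxR activity read as luminescence. Compounds were screened at 10 µM alone, without native AHL. Signal was normalized to the native-ligand positive control.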

In another data set the test system is Escherichia coli. In words: Growth inhibition of Escherichia coli DH5alpha (pJN105L + pSC11) at 10 uM after 4 to 16 hrs. It counts as organism-based, DH5[alpha]. The settings on record: in vivo. The method, boiled down:
as §1

The test system of data set [5] is Escherichia coli DH5[alpha]. The data set can be described thus: Agonist activity at Escherichia coli DH5alpha (pJN105L + pSC11) LasR at 10 uM after 8 hrs by beta-galactosidase reporter gene assay relative to OdDHL. In kind it is functional.
Data set [6] relates to Agrobacterium tumefaciens. In words: Growth inhibition of Agrobacterium tumefaciens WCF (pCF372) at 10 uM after 4 to 16 hrs. In kind it is organism-based. As to conditions: in vivo. The method in brief: as §1
Data set [7] addresses T1, Transcriptional activator protein TraR (Agrobacterium tumefaciens). In words: Antagonist activity at Agrobacterium tumefaciens WCF (pCF372) TraR assessed as inhibition of […]-induced quorum sensing activation at 10 uM after 8 hrs by beta-galactosidase reporter gene assay relative to untreated control. In kind it is functional.
Data set [8] concerns Escherichia coli DH5[alpha]. The data set can be described thus: Antagonist activity at Escherichia coli DH5alpha (pJN105L + pSC11) LasR assessed as inhibition of OdDHL-induced quorum sensing activation at 10 uM after 8 hrs by beta-galactosidase reporter gene assay relative to untreated control. In kind it is functional.
Data set [9] is described as follows: Antagonist activity at Escherichia coli DH5alpha (pJN105L + pSC11) LasR assessed as inhibition of OdDHL-induced quorum sensing activation after 8 hrs by beta-galactosidase reporter gene assay. It counts as functional, Escherichia coli DH5[alpha].
Data set [10] deals with T4, Transcriptional activator protein LuxR (Aliivibrio fischeri, UniProt P12746).
T4 sequence (P12746 whole entry): T3 sequence (whole entry)
The data set can be described thus: Antagonist activity at Vibrio fischeri ESI 114 (delta-LuxI) LuxR assessed as inhibition of OHHL-induced quorum sensing activation after 8 hrs by […].

With `CCCCCCCCCC(=O)CC(=O)NC1CCSC1=O` (racemic), the Activity entry in the data set on Pseudomonas aeruginosa was “Non-toxic”; in data set [1], 1%; in data set [2] it was 127%; with Aliivibrio fischeri, “Non-toxic”; in [4], 0%; in the data set with Escherichia coli, “Non-toxic”. Besides, the Activity is 102% in data set [5] and “Non-toxic” in data set [6]. The results for the inhibition in data set [3] and in data set [7] were 91% and 51%, respectively.

On to `O=C(Cc1ccc(Br)cc1)N[C@H]1CCSC1=O`, for which the Activity result with Pseudomonas aeruginosa was “Non-toxic”; in data set [1], 0%; in data set [2] it was 8%; with Aliivibrio fischeri, “Non-toxic”; in [4], 0%; with Escherichia coli, “Non-toxic”. Also, the Activity in data set [5] was 2%; in data set [6], “Non-toxic”. Moreover, the inhibition in data set [3] was determined as 97%; in data set [8], 80%. In addition, the IC50 in [9] worked out at 400 nM; in [10] it was 770 nM.

`COc1ccc(CC(=O)N[C@H]2CCSC2=O)cc1`: the Activity entry was “Non-toxic” in the data set on Pseudomonas aeruginosa; 0% in data set [1]; 7% in data set [2]; “Non-toxic” in the data set on Aliivibrio fischeri; 1% in data set [4]; “Non-toxic” in the data set on Escherichia coli. The Activity is 1% in [5] and “Non-toxic” in data set [6]. For the same compound, the figures for the inhibition in data set [3] and in data set [8] were 70% and 51%, respectively. The IC50 in data set [9] is 7200 nM.

As to `CCCC(=O)N[C@H]1CCSC1=O`, the Activity result with Pseudomonas aeruginosa was “Non-toxic”; in [1] it was 0%; in data set [2] it was 22%; with Aliivibrio fischeri it was “Non-toxic”; in data set [4] it was 0%; in the data set with Escherichia coli, “Non-toxic”. The figures for the Activity in data set [5] and in [6] were 4% and “Non-toxic”, respectively. Further, the figures for the inhibition in data set [3] and in data set [8] were 42% and 17%, respectively.

`COc1ccc(CC(=O)NC2CCSC2=O)cc1` (racemic): the Activity entry with Pseudomonas aeruginosa was “Non-toxic”; in data set [2] it was 4%; in the data set on Aliivibrio fischeri, “Non-toxic”; in data set [4], 0%; in the data set with Escherichia coli, “Non-toxic”; in data set [5] it was 0%. In addition, in data set [6], the Activity entry was “Non-toxic”. Further, the results for the inhibition in data set [3] and in data set [8] were 59% and 48%, respectively.

Regarding `O=C(Cc1ccccc1)N[C@H]1CCSC1=O`, the Activity entry with Pseudomonas aeruginosa is “Non-toxic”; in [1] it was 3%; in data set [2], 2%; in the data set on Aliivibrio fischeri, “Non-toxic”; in [4] it was 0%; with Escherichia coli, “Non-toxic”. For the same compound, the Activity in [5] is 2%; in data set [6] it was “Non-toxic”. Also, the inhibition in data set [3] is 34%; in data set [8], 65%. The IC50 in [9] worked out at 2500 nM.

In the case of `O=C(Cc1ccc(-c2ccccc2)cc1)N[C@H]1CCSC1=O`, the Activity entry in the data set with Pseudomonas aeruginosa is “Non-toxic”; in data set [1], 0%; in data set [2], 3%; with Aliivibrio fischeri, “Non-toxic”; in [4] it was 0%; in the data set on Escherichia coli, “Non-toxic”. The Activity is 9% in data set [5] and “Non-toxic” in data set [6]. Also, the inhibition in data set [3] stood at 98%; in data set [8], 56%; in [7], 9%. The 50% inhibitory concentration (IC50) in data set [9] stood at 2900 nM; in [10], 350 nM.

Consider `CCCCCC(=O)N[C@H]1CCSC1=O`, for which the Activity result was “Non-toxic” with Pseudomonas aeruginosa; 0% in [1]; 20% in [2]; “Non-toxic” in the data set on Aliivibrio fischeri; 0% in data set [4]; “Non-toxic” with Escherichia coli. In addition, the Activity was 1% in [5] and “Non-toxic” in data set [6]. Besides, the inhibition in [3] worked out at 93%; in data set [8], 59%. The IC50 in data set [9] amounted to 1100 nM; in data set [10], 840 nM.

Turning to `O=C(CCc1cc2ccccc2[nH]1)NC1CCSC1=O` (racemic), the Activity entry is “Non-toxic” in the data set on Pseudomonas aeruginosa; 6% in data set [1]; 3% in data set [2]; “Non-toxic” with Aliivibrio fischeri; 0% in [4]; “Non-toxic” with Escherichia coli. The Activity in data set [5] was 72%; in [6] it was “Non-toxic”. The figures for the inhibition in [3] and in data set [8] were 75% and 54%, respectively.

For `O=C(Cc1ccccc1)NC1CCSC1=O` (racemic), the Activity entry was “Non-toxic” in the data set with Pseudomonas aeruginosa; 0% in [1]; 17% in [2]; “Non-toxic” with Aliivibrio fischeri; 0% in data set [4]; “Non-toxic” in the data set with Escherichia coli. For the same compound, the results for the Activity in data set [5] and in data set [6] were 3% and “Non-toxic”, respectively. Further, the results for the inhibition in [3], in data set [8] and in data set [7] were 30%, 61% and 13%, respectively.

Take `O=C(Cc1ccc(-c2ccccc2)cc1)NC1CCSC1=O` (racemic): the Activity entry was “Non-toxic” in the data set with Pseudomonas aeruginosa; 11% in [1]; 1% in [2]; “Non-toxic” with Aliivibrio fischeri; 0% in data set [4]; “Non-toxic” with Escherichia coli. In addition, the Activity result in data set [6] is given as “Non-toxic”. The inhibition was 85% in [3], 45% in [8] and 26% in [7].

In the case of `O=C(Cc1ccc(Br)cc1)NC1CCSC1=O` (racemic), the Activity result in the data set on Pseudomonas aeruginosa is “Non-toxic”; in data set [1], 1%; in [2] it was 5%; in the data set with Aliivibrio fischeri, “Non-toxic”; in data set [4], 0%; in the data set on Escherichia coli, “Non-toxic”. Moreover, the Activity in [5] is 8%; in data set [6], “Non-toxic”. Besides, the values for the inhibition in data set [3], in [8] and in data set [7] were 91%, 68% and 25%, respectively.

Consider `O=C(Cc1cccc([N+](=O)[O-])c1)NC1CCSC1=O` (racemic), for which the Activity entry in the data set with Pseudomonas aeruginosa was “Non-toxic”; in data set [1] it was 0%; in data set [2], 3%; in the data set with Aliivibrio fischeri, “Non-toxic”; in [4] it was 26%; with Escherichia coli, “Non-toxic”. The Activity was 81% in [5] and “Non-toxic” in data set [6]. Further, the inhibition in data set [3] is 30%; in data set [8], -3%; in [7], 30%.

For orientation: inhibition means the relative decrease from the control value, in per cent. In general, IC50 refers to the midpoint of a concentration-inhibition curve.
